Laboratory results as given in ChEMBL document CHEMBL4190293, “Anti-inflammatory Meroterpenoids from Baeckea frutescens” (J Nat Prod, 2017).
The source made the active and inactive calls. No cut-off for these calls is given here.

How the values were obtained:
RAW264.7 [1] = test: Antiinflammatory activity in mouse RAW264.7 cells assessed as inhibition of LPS-stimulated nitric oxide production pretreated for 2 hrs followed by LPS-stimulation measured after 20 hrs by Griess assay; type: functional, cell-based
Procedure, shortened: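 Murine RAW 264.7 macrophages in DMEM with 10% FBS, seeded at 1 × 10^5 cells/well and grown 12 h. Pretreated with compound for 2 h, then given LPS (1 μg/mL) for 20 h; L-NMMA as positive control. Supernatant nitrite mixed 1:1 with Griess reagent, 10 min at room temperature, absorbance read at 540 nm. IC50 from three independent replicates. Viability checked by Alamar Blue after 20 h.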

RAW264.7 [2] = test: Antiinflammatory activity in mouse RAW264.7 cells assessed as inhibition of LPS-stimulated TNFalpha expression pretreated for 2 hrs followed by LPS-stimulation measured after 18 hrs by ELISA; type: functional, cell-based
Procedure, shortened: (§1)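 RAW 264.7 cells seeded at 1 × 10^6 cells/well in serum-free DMEM for 12 h. Cells pretreated with test compound at 0.2, 0.4 or 0.8 μM for 2 h, then stimulated with LPS (1 μg/mL) for 18 h. TNF-α and IL-6 in the culture supernatant measured by ELISA kit. Mean ± SD of three independent experiments; one-way ANOVA with Dunnett's post hoc test.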

RAW264.7 [3] = test: Antiinflammatory activity in mouse RAW264.7 cells assessed as inhibition of LPS-stimulated IL-6 expression at 0.2 to 0.8 uM pretreated for 2 hrs followed by LPS-stimulation measured after 18 hrs by ELISA; type: functional, cell-based; procedure, shortened: as §1
[4] = biological target: Transcription factor p65 (Mus musculus) (UniProt Q04207); test: Inhibition of NF-kappaB p65 nuclear translocation in LPS-stimulated mouse RAW264.7 cells pretreated for 2 hrs followed by LPS-stimulation measured after 16 hrs by Western blot analysis; type: cell-based
Procedure, shortened: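 RAW 264.7 cells exposed to compound at 0.2, 0.4 or 0.8 μM for 2 h, then given 1 μg/mL LPS, or left unstimulated, for 16 h. Lysates made in RIPA buffer, protein quantified by BCA, run on 10% SDS-PAGE and transferred to PVDF. Blots probed for NF-κB p65 with lamin B as internal control, primary antibodies at 4 °C overnight. Mean ± SD of three independent experiments.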

Sequence of Transcription factor p65 (Mus musculus) (Q04207 whole entry): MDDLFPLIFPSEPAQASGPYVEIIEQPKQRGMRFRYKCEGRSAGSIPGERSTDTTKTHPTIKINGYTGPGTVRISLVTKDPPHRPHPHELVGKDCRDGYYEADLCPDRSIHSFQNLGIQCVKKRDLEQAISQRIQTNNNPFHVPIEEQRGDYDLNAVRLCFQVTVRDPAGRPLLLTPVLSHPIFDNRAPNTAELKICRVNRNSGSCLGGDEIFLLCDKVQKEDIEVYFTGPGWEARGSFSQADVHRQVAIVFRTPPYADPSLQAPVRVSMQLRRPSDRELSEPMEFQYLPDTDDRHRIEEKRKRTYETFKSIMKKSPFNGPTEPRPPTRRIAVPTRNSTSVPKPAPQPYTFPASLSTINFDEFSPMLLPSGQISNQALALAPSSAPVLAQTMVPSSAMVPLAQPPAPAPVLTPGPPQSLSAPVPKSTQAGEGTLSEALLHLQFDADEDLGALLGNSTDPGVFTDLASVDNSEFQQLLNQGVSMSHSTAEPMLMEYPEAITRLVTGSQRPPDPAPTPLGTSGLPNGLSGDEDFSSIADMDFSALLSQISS

SMILES | IC50 (RAW264.7 [1]) | also measured
COC1=C(C)C(=O)[C@@]2(CC=C(CCC=C(C)C)C[C@H]2C(C)C)C(=O)C1(C)C (racemic) | 2.07 µM | 
CNC(=N)NCCC[C@H](N)C(=O)O [TILARGININE] | 30.9 µM | 
C=C1CC[C@@H]2[C@H](C(C)C)C3=C(O[C@@]2(C)CC[C@@H]2[C@@H]1CC2(C)C)C(C)(C)C(OC)=C(C)C3=O | > 50 µM | 
COC1=C(C)C(=O)[C@]2(CC(CCC=C(C)C)=CC[C@H]2C(C)C)C(=O)C1(C)C (racemic) | 6.5 µM | 
COC1=C(C)C(=O)C2=C(O[C@]3(CC[C@@H]4C[C@@H]3C4(C)C)C[C@@H]2C(C)C)C1(C)C | 3.7 µM | 
COC1=C(C)C(=O)C2=C(O[C@@]3(CC[C@]45[C@H]([C@H](C(C)C)CC[C@H]4C)[C@@H]35)C[C@@H]2C(C)C)C1(C)C | 15.2 µM | 
COC1=C(C)C(=O)C2=C(O[C@@]3(C=C4[C@H](C(C)C)CC[C@@H](C)[C@H]4CC3)C[C@H]2C(C)C)C1(C)C | > 50 µM | 
COC1=C(C)C2=C(C(=O)C1(C)C)[C@@H](C(C)C)C[C@]1(CC[C@@]3(C(C)C)C[C@@H]13)O2 | 0.36 µM | inhibition (RAW264.7 [2]): Dose-dependent effect; inhibition (RAW264.7 [3]): inactive; inhibition [4]: Dose-dependent effect
COC1=C(C)C(=O)C2=C(O[C@]3(CC[C@]45[C@H]([C@H](C(C)C)CC[C@H]4C)[C@@H]35)C[C@H]2C(C)C)C1(C)C | 30.5 µM | 
COC1=C(C)C2=C(C(=O)C1(C)C)[C@H](C(C)C)C[C@@]1(CC[C@@]3(C(C)C)C[C@@H]13)O2 (racemic) | 1.8 µM | 
COC1=C(C)C(=O)C2=C(O[C@]3(C=C4[C@H](C(C)C)CC[C@@H](C)[C@H]4CC3)C[C@@H]2C(C)C)C1(C)C | > 50 µM | 
COC1=C(C)C(=O)C2=C(O[C@@]3(C=C4[C@H](C(C)C)CC[C@@H](C)[C@H]4CC3)C[C@@H]2C(C)C)C1(C)C | 18.8 µM | 
